As usually defined, the IC50 is the concentration that gives 50% inhibition.

Activity calls are given as the source filed them. No cut-off for these calls is given here.

Assay [1] is described as follows: (§1) Inhibition of Saccharomyces sp. alpha glucosidase by spectrophotometry. An outline of the steps:
(§2)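 Yeast (Saccharomyces sp.) α-glucosidase, 250 units/mL, in 50 mM sodium phosphate buffer with 100 mM NaCl, pH 6.9, 37 °C; substrate […] p-nitrophenyl α-D-glucopyranoside. Hydrolysis followed continuously as absorbance increase at 400 nm. 1-Deoxynojirimycin (0.425 mM) and acarbose (0.78 mM) served as positive controls. Modified literature method.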

The test system of assay [2] is Saccharomyces. Described as §1. The gist of the method: as §2
The subject of assay [3] is Saccharomyces. Put plainly: Inhibition of Saccharomyces sp. alpha glucosidase at 800 uM by spectrophotometry.

For the compound `C[C@H]1O[C@H](O[C@H]2[C@H](O)[C@@H](O)[C@@H](O[C@H]3[C@H](O)[C@@H](O)C(O)O[C@@H]3CO)O[C@@H]2CO)[C@H](O)[C@@H](O)[C@@H]1N[C@H]1C=C(CO)C(O)[C@H](O)[C@H]1O` (single isomer, unassigned) [ACARBOSE], inhibition in assay [1] was half-maximal at 780 µM (IC50). On to `CC(C)=CCc1c(C)cc(O)c2c(O)c3c(cc12)C(CC=C(C)C)(CC=C(C)C)C(O)=CC3=O` [HARUNGANIN], for which the Activity entry in the assay on Saccharomyces [2] was “Dose-dependent effect”. In assay [1], this compound displayed an IC50 of 6 µM. For `COc1cc(O)c2c(c1)C(=O)c1cc(C)cc(O)c1C2=O` [PHYSCION], the Activity entry in the assay on Saccharomyces [2] is “Dose-dependent effect”. In assay [1], the IC50 stood at 192 µM. With `COc1cc2c(c(O)c1/C=C/C(C)C)C(=O)c1c(O)cc(C)cc1C2=O`, the result in the assay on Saccharomyces [3] was inactive. As to `O=c1c2cc(O)ccc2oc2cccc(O)c12`, the result with Saccharomyces [3] was inactive. `COC1c2c(CC=C(C)C)c(C)cc(O)c2C(=O)c2c(O)cc3c(c21)CC(C(C)(C)O)O3` (stereo not given) [KENGANTHRANOL C]: in the assay with Saccharomyces [2], the Activity result is “Dose-dependent effect”. Besides, the IC50 in assay [1] is 21.9 µM. For `CC(C)=CCc1c(O)c(CC=C(C)C)c2c(c1O)C(=O)c1c(O)cc(C)c(CC=C(C)C)c1C2O` (stereo not given) [KENGANTHRANOL B], the Activity result in the assay with Saccharomyces [2] was “Dose-dependent effect”. In assay [1], this compound registered an IC50 of 6.3 µM. As for `CC(C)=CCc1c(C)c(CC=C(C)C)c2c(c1O)C(=O)c1c(O)cc(O)c(CC=C(C)C)c1C2` [HARUNGANOL B], the Activity result in the assay with Saccharomyces [2] was “Dose-dependent effect”. Moreover, the IC50 in assay [1] was 12 µM.

As for `OC[C@H]1NC[C@H](O)[C@@H](O)[C@@H]1O` [DUVOGLUSTAT], in assay [1], the IC50 is 426 µM. On to `COc1cc2c(c(O)c1CC(=O)C(C)C)C(=O)c1c(O)cc(C)cc1C2=O`, for which the result in the assay with Saccharomyces [3] was inactive.

These data come from ChEMBL document CHEMBL1157249, “Alpha-glucosidase inhibitory anthranols, kenganthranols A-C, from the stem bark of Harungana madagascariensis” (J Nat Prod, 2006).
